Insulin prom act – TRM-6 insulin promoter activation; TRM-6 cells (human fetal islet line), insulin promoter eGFP reporter, imaging; plate-scaled: unstimulated 0, stimulated control 100; activation, % at 2 µM; 130,000 tested, 0.81% active;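 active = activation at 2 µM above a set limit, confirmed on inspection of the cell images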;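 also: share of cells whose green reporter signal exceeds an intensity cutoff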
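Material: TRM-6 insulin promoter–eGFP reporter cells. Buffer or medium: Low-glucose (5.5 mM) medium with tamoxifen. Probe or stimulus: tamoxifen at 0.75 µM added at seeding for reporter induction. Times: tamoxifen pre-incubation 15 h overnight, then compound exposure 48 h at 37 °C. Detection: high-content imaging of fixed cells with Hoechst nuclear stain.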
Starred values were filed as active, the others as inactive. This is one part of a sample in which hits are shown more often than they occur.

`Cc1ccc(/C([O-])=C(/C(=S)NCc2ccccc2)[n+]2cccc(CO)c2)cc1[N+](=O)[O-]` gave Insulin prom act active.
`Cn1c(CO)cnc1SCc1ccc(Cl)cc1` gave Insulin prom act 6.8.
O=S(=O)(NCc1cccnc1)c1ccc2c(c1)OCCO2 was read as Insulin prom act 468.8*.
Screening CNc1nc(C(=O)O)nc(N2CCOCC2)n1 returned Insulin prom act 272.2.
For COc1cccc2cc(C(C)N(CCCN3CCOCC3)C(=S)Nc3ccc(C)cc3)oc12 (centres undefined) the results were Insulin prom act -5.9.
For Cc1ccc(C(C(=O)NC2CCCC2)N(C(=O)Cc2cccs2)c2ccc(C)c(C)c2)o1 (centres undefined) the results were Insulin prom act 7.7.
For CCN(CC)C(=O)c1ccc(S(=O)(=O)NCc2cccnc2)cc1 the results were Insulin prom act -3.2.
Screening OCCN(Cc1ccccc1)CC1CC2C=CC1C2 (centres undefined) returned Insulin prom act 8.1.
`Cc1nc2c(C(=O)NCCC(C)C)c[nH]n2c(=O)c1Cc1ccccc1F` gave Insulin prom act 0.0.
Screening O=C(NCC1CCCO1)c1cc(-c2ccc(Cl)cc2Cl)on1 (centres undefined) returned Insulin prom act 85.7*.
For CCCC(c1nnnn1C1CCCC1)N1CCN(C(=O)c2ccco2)CC1 (centres undefined) the results were Insulin prom act 180.6*.
For COc1ccc(S(=O)(=O)NCC(=O)Nc2cccc(C)c2C)cc1OC the results were Insulin prom act 5.9.
`CCN1CCc2c(sc(NC(=O)Nc3ccc(Cl)c(Cl)c3)c2C(N)=O)C1` gave Insulin prom act 207.7*.
For O=C(N/C(=C/c1cccnc1)C(=O)N1CCOCC1)c1ccccc1Br the results were Insulin prom act 2.9.
For O=C(CC1Sc2ccccc2NC1=O)c1ccc(Br)cc1 (centres undefined) the results were Insulin prom act 7.9.
For CN1C(=O)CC(C(=O)O)SC1=Nc1ccc(F)cc1 (centres undefined) the results were Insulin prom act 425.0*.
Screening Cc1c(Cl)c(-c2n[nH]c(=S)n2Cc2ccco2)nn1C returned Insulin prom act 8.5.
Screening COc1cccc(OC)c1C(=O)Nn1c(-c2cccs2)nc2ccccc2c1=O returned Insulin prom act 0.0.
Cn1c(N2CCN(C(=O)NC34CC5CC(CC(C5)C3)C4)CC2)nc2ccccc21 was read as Insulin prom act 328.6.
For CCc1cc2cc(C)cc(C)c2nc1SCC(=O)Nc1cc(C)on1 the results were Insulin prom act 118.2.
`O=C(COc1ccc(S(=O)(=O)N2CCCC2)cc1Cl)NCc1ccc2c(c1)OCO2` gave Insulin prom act -5.3.
Screening CC(C)OC(=O)CCNc1n[nH]c(=O)[nH]c1=O returned Insulin prom act 542.9*.
Screening O=C1NC(=S)S/C1=C/c1ccc(N2CCOCC2)o1 returned Insulin prom act 140.6.
For Cc1ccc(NC(=O)CN2CCN(S(=O)(=O)c3cccs3)CC2)cc1S(=O)(=O)N(C)C the results were Insulin prom act 0.0.
COC(=O)c1ccc(S(=O)(=O)NNC(=O)COc2ccc(C)cc2)cc1 was read as Insulin prom act 0.0.
Screening O=C(c1ccccc1)N1CCCCC(S(=O)(=O)c2ccc3ccccc3c2)C1=O (centres undefined) returned Insulin prom act 3.6.
Screening CCCCOC(=O)c1ccc(N/C(=N\S(=O)(=O)c2ccccc2)c2ccccc2)cc1 returned Insulin prom act -6.5.
`O=C(Oc1ccc(/C=N/Nc2nc(N3CCCCC3)nc(N3CCCCC3)n2)cc1)c1ccco1` gave Insulin prom act -2.4.
Screening O=C(NCc1cccnc1)c1cc(-c2ccccc2)on1 returned Insulin prom act 31.8.
For CCOc1ccc(N2C(=O)CC(n3ccc(C)n3)C2=O)cc1 (centres undefined) the results were Insulin prom act 30.1.
Screening COc1cc2c(cc1NC(=O)COc1ccccc1OC)oc1ccccc12 returned Insulin prom act 3.3.
Screening Cc1ccc(OCC(=O)Nc2ccc([N+](=O)[O-])cc2)cc1 returned Insulin prom act -8.3.
`O=C(O)CCCn1cc(NC(=O)COc2cc(F)ccc2[N+](=O)[O-])cn1` gave Insulin prom act -7.1.
`O=C(Nc1ccccc1C(=O)NCC1CCCO1)c1ccc(Cl)cc1Cl` (centres undefined) gave Insulin prom act -5.7.
Screening CCOC(=O)/C(C#N)=C\C1=C(N2CCCC2)CC(C)(C)OC1 returned Insulin prom act -2.9.
`COC(=O)c1ccc(NC(=O)COc2ccc(S(=O)(=O)NC(C)C)cc2)cc1` gave Insulin prom act 225.7.
For CCNc1nnc(-c2ccc(C)cc2)o1 the results were Insulin prom act 0.0.
For CN1C=CC2=C(C#N)C(N)C(C#N)(C#N)[C@H](c3ccccc3)[C@H]2C1 (some centres undefined) the results were Insulin prom act 300.0*.
Cc1cccn2c(=O)c3cc(C(=O)NCCCN4CCCC4=O)n(C)c3nc12 was read as Insulin prom act 0.0.
`O=C(COC(=O)Cc1cccc(C(F)(F)F)c1)Nc1ccc2c(c1)OCCO2` gave Insulin prom act -5.4.
`CC(=O)c1ccc(OC(=O)c2cc3ccccc3oc2=O)cc1` gave Insulin prom act 5.3.
